In ChEMBL document CHEMBL1629615, “Intrapulmonary pharmacokinetics and pharmacodynamics of posaconazole at steady state in healthy subjects” (Antimicrob Agents Chemother, 2009):

Legend:
[1] = Cmax in healthy human plasma at 200 mg, po every 12 hrs for 5 days; format: ADME, organism-based; parameters: dose 200 mg, route oral
[2] = Cmax in healthy human alveolar cell at 200 mg, po every 12 hrs for 5 days; format: ADME, organism-based, Lung, Pneumocyte; parameters: dose 200 mg, route oral; details: alveolar cells
[3] = Cmax in healthy human lung epithelial lining fluid assessed as hydroxyitraconazole at 200 mg, po every 12 hrs for 5 days; format: ADME, organism-based; parameters: dose 200 mg, route oral; details: in vivo
[4] = AUC (0 to 24 hrs) in healthy human plasma at 200 mg, po every 12 hrs for 5 days; format: ADME, organism-based; parameters: dose 200 mg, time < 24 hr, route oral
[5] = AUC (0 to 24 hrs) in healthy human lung epithelial lining fluid at 200 mg, po every 12 hrs for 5 days; format: ADME, organism-based; parameters: time < 24 hr, dose 200 mg, route oral
[6] = AUC (0 to 24 hrs) in healthy human alveolar cell at 200 mg, po every 12 hrs for 5 days; format: ADME, organism-based, Pneumocyte; parameters: time < 24 hr, dose 200 mg, route oral; details: alveolar cells
[7] = Cmax in healthy human plasma at 400 mg, po every 12 hrs for 7 days; format: ADME, organism-based; parameters: dose 400 mg, route oral
In short: (§1)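 Noncompartmental analysis of day-8 concentration-time data after 14 oral 400 mg doses every 12 h. Plasma parameters came from each subject's profile. ELF and alveolar cell values came from mean concentrations at each BAL time (3 to 24 h). AUC0-12 was calculated by the linear trapezoidal method.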

[8] = Cmax in healthy human lung epithelial lining fluid at 400 mg, po every 12 hrs for 7 days; format: ADME, organism-based; parameters: dose 400 mg, route oral; in short: as §1
[9] = Cmax in healthy human alveolar cell at 400 mg, po every 12 hrs for 7 days; format: ADME, organism-based, Lung, Pneumocyte; parameters: dose 400 mg, route oral; details: alveolar cells; in short: as §1
[10] = Tmax in healthy human plasma at 400 mg, po every 12 hrs for 7 days; format: ADME, organism-based; in short: as §1
[11] = Tmax in healthy human lung epithelial lining fluid at 400 mg, po every 12 hrs for 7 days; format: ADME, organism-based; in short: as §1
[12] = Tmax in healthy human alveolar cell at 400 mg, po every 12 hrs for 7 days; format: ADME, organism-based, Pneumocyte; details: alveolar cells; in short: as §1
[13] = AUC (0 to 12 hrs) in healthy human plasma at 400 mg, po every 12 hrs for 7 days; format: ADME, organism-based; parameters: dose 400 mg, time < 12 hr, route oral; in short: as §1
[14] = AUC (0 to 12 hrs) in healthy human lung epithelial lining fluid at 400 mg, po every 12 hrs for 7 days; format: ADME, organism-based; parameters: time < 12 hr, dose 400 mg, route oral; in short: as §1
[15] = AUC (0 to 12 hrs) in healthy human alveolar cell at 400 mg, po every 12 hrs for 7 days; format: ADME, organism-based, Pneumocyte; parameters: time < 12 hr, dose 400 mg, route oral; details: alveolar cells; in short: as §1
[16] = Ratio of Cmax in healthy human plasma at 400 mg, po every 12 hrs for 7 days to MIC90 for Aspergillus spp.; format: functional
[17] = Ratio of Cmax in healthy human lung epithelial lining fluid at 400 mg, po every 12 hrs for 7 days to MIC90 for Aspergillus spp.; format: functional
[18] = Ratio of Cmax in healthy human alveolar cell at 400 mg, po every 12 hrs for 7 days to MIC90 for Aspergillus spp.; format: functional, Pneumocyte
[19] = Ratio of AUC (0 to 24 hrs) in healthy human plasma at 400 mg, po every 12 hrs for 7 days to MIC90 for Aspergillus spp.; format: functional
[20] = Ratio of AUC (0 to 24 hrs) in healthy human lung epithelial lining fluid at 400 mg, po every 12 hrs for 7 days to MIC90 for Aspergillus spp.; format: functional
[21] = Ratio of AUC (0 to 24 hrs) in healthy human alveolar cell at 400 mg, po every 12 hrs for 7 days to MIC90 for Aspergillus spp.; format: functional, Pneumocyte
[22] = Drug level in healthy human plasma at 400 mg, po every 12 hrs for 7 days measured after 3 hrs of last dose; format: ADME, organism-based; details: read-out: Drug uptake
In short: (§2)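 Same dosing: 400 mg oral suspension after a high-fat meal every 12 h, 14 doses. Blood went into EDTA tubes at 0, 3, 5, 8, 12 and 24 h after the final dose and was spun at 1,300 x g for 10 min at 4°C. Plasma was frozen and assayed by validated LC-MS/MS, LLOQ 1.00 ng/ml, calibration 1.00 to 4,000 ng/ml.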

[23] = Drug level in healthy human plasma at 400 mg, po every 12 hrs for 7 days measured after 5 hrs of last dose; format: ADME, organism-based; details: read-out: Drug uptake; in short: as §2
[24] = Drug level in healthy human plasma at 400 mg, po every 12 hrs for 7 days measured after 8 hrs of last dose; format: ADME, organism-based; details: read-out: Drug uptake; in short: as §2
[25] = Drug level in healthy human plasma at 400 mg, po every 12 hrs for 7 days measured after 12 hrs of last dose; format: ADME, organism-based; details: read-out: Drug uptake; in short: as §2
[26] = Drug level in healthy human plasma at 400 mg, po every 12 hrs for 7 days measured after 24 hrs of last dose; format: ADME, organism-based; details: read-out: Drug uptake; in short: as §2
[27] = Drug level in healthy human alveolar cell at 400 mg, po every 12 hrs for 7 days measured after 3 hrs of last dose; format: ADME, organism-based, Pneumocyte; details: alveolar cells, read-out: Drug uptake
In short: (§3)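 Healthy adults got 400 mg oral suspension (40 mg/ml) 10 min after a high-fat meal every 12 h, for 14 doses over 8 days. Each subject had one bronchoscopy with BAL under topical lidocaine, no sedation, at 3, 5, 8, 12 or 24 h after the last dose. BAL fluid was spun at 400 x g for 5 min at 4°C. Supernatant and cell pellet were frozen at –70°C and assayed by LC-MS/MS against a plasma calibration curve. ELF volume was derived from urea.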

[28] = Drug level in healthy human alveolar cell at 400 mg, po every 12 hrs for 7 days measured after 5 hrs of last dose; format: ADME, organism-based, Pneumocyte; details: alveolar cells, read-out: Drug uptake; in short: as §3
[29] = Drug level in healthy human alveolar cell at 400 mg, po every 12 hrs for 7 days measured after 8 hrs of last dose; format: ADME, organism-based, Pneumocyte; details: alveolar cells, read-out: Drug uptake; in short: as §3
[30] = Drug level in healthy human alveolar cell at 400 mg, po every 12 hrs for 7 days measured after 12 hrs of last dose; format: ADME, organism-based, Pneumocyte; details: alveolar cells, read-out: Drug uptake; in short: as §3
[31] = Drug level in healthy human alveolar cell at 400 mg, po every 12 hrs for 7 days measured after 24 hrs of last dose; format: ADME, organism-based, Pneumocyte; details: alveolar cells, read-out: Drug uptake; in short: as §3
[32] = Drug level in healthy human lung epithelial lining fluid at 400 mg, po every 12 hrs for 7 days measured after 3 hrs of last dose; format: ADME, organism-based; details: read-out: Drug uptake; in short: as §3
[33] = Drug level in healthy human lung epithelial lining fluid at 400 mg, po every 12 hrs for 7 days measured after 5 hrs of last dose; format: ADME, organism-based; details: read-out: Drug uptake; in short: as §3
[34] = Drug level in healthy human lung epithelial lining fluid at 400 mg, po every 12 hrs for 7 days measured after 8 hrs of last dose; format: ADME, organism-based; details: read-out: Drug uptake; in short: as §3
[35] = Drug level in healthy human lung epithelial lining fluid at 400 mg, po every 12 hrs for 7 days measured after 12 hrs of last dose; format: ADME, organism-based; details: read-out: Drug uptake; in short: as §3
[36] = Drug level in healthy human lung epithelial lining fluid at 400 mg, po every 12 hrs for 7 days measured after 24 hrs of last dose; format: ADME, organism-based; details: read-out: Drug uptake; in short: as §3
[37] = Ratio of Drug level in healthy human alveolar cell to drug level in healthy human plasma at 400 mg, po every 12 hrs for 7 days measured after 3 hrs of last dose; format: ADME, organism-based, Pneumocyte; details: alveolar cells / plasma
[38] = Ratio of Drug level in healthy human alveolar cell to drug level in healthy human plasma at 400 mg, po every 12 hrs for 7 days measured after 5 hrs of last dose; format: ADME, organism-based, Pneumocyte; details: alveolar cells / plasma
[39] = Ratio of Drug level in healthy human alveolar cell to drug level in healthy human plasma at 400 mg, po every 12 hrs for 7 days measured after 8 hrs of last dose; format: ADME, organism-based, Pneumocyte; details: alveolar cells / plasma
[40] = Ratio of Drug level in healthy human alveolar cell to drug level in healthy human plasma at 400 mg, po every 12 hrs for 7 days measured after 12 hrs of last dose; format: ADME, organism-based, Pneumocyte; details: alveolar cells / plasma
[41] = Ratio of Drug level in healthy human alveolar cell to drug level in healthy human plasma at 400 mg, po every 12 hrs for 7 days measured after 24 hrs of last dose; format: ADME, organism-based, Pneumocyte; details: alveolar cells / plasma
[42] = Ratio of Drug level in healthy human lung epithelial lining fluid to drug level in healthy human plasma at 400 mg, po every 12 hrs for 7 days measured after 3 hrs of last dose; format: ADME, organism-based
[43] = Ratio of Drug level in healthy human lung epithelial lining fluid to drug level in healthy human plasma at 400 mg, po every 12 hrs for 7 days measured after 5 hrs of last dose; format: ADME, organism-based
[44] = Ratio of Drug level in healthy human lung epithelial lining fluid to drug level in healthy human plasma at 400 mg, po every 12 hrs for 7 days measured after 8 hrs of last dose; format: ADME, organism-based
[45] = Ratio of Drug level in healthy human lung epithelial lining fluid to drug level in healthy human plasma at 400 mg, po every 12 hrs for 7 days measured after 12 hrs of last dose; format: ADME, organism-based
[46] = Ratio of Drug level in healthy human lung epithelial lining fluid to drug level in healthy human plasma at 400 mg, po every 12 hrs for 7 days measured after 24 hrs of last dose; format: ADME, organism-based
[47] = T>MIC90 in healthy human lung epithelial lining fluid at 400 mg, po every 12 hrs for 7 days; format: functional
[48] = T>MIC90 in healthy human alveolar cell at 400 mg, po every 12 hrs for 7 days; format: functional, Pneumocyte
Plasma = assay: T>MIC90 in healthy human plasma at 400 mg, po every 12 hrs for 7 days; format: functional
Homo sapiens [49] = assay: Toxicity in healthy human plasma assessed as blood chemistry analysis at 400 mg, po every 12 hrs for 7 days; format: organism-based; details: in vivo
In short: (§4)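 Safety in healthy adults (21 to 55 y) given 400 mg orally every 12 h with a high-fat meal for 14 doses. Screening blood chemistry, hematology, urinalysis and ECG (corrected QT) were repeated on day 8.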

Homo sapiens [50] = assay: Toxicity in healthy human plasma assessed as hematological analysis at 400 mg, po every 12 hrs for 7 days; format: organism-based; details: in vivo; in short: as §4
Homo sapiens [51] = assay: Toxicity in healthy human assessed as urine analysis at 400 mg, po every 12 hrs for 7 days; format: organism-based; details: in vivo; in short: as §4
Homo sapiens [52] = assay: Toxicity in healthy human assessed as vital adverse effects at 400 mg, po every 12 hrs for 7 days; format: organism-based; details: in vivo; in short: as §4
[53] = Half life in human; format: ADME, organism-based; details: in vivo
[54] = Protein binding in human; format: ADME, organism-based; details: in vivo, read-out: PB
Homo sapiens [55] = assay: Cardiotoxicity in healthy human assessed as corrected QT intervals at 400 mg, po every 12 hrs for 8 days; details: in vivo

CCC(C)n1ncn(-c2ccc(N3CCN(c4ccc(OCC5COC(Cn6cncn6)(c6ccc(Cl)cc6Cl)O5)cc4)CC3)cc2)c1=O (stereo unspecified) [ITRACONAZOLE]
Cmax [1]: 2.1 µg/mL
Cmax [2]: 0.5 µg/mL
Cmax [3]: 5.5 µg/mL
AUC at 24 h [4]: 34.4 µg·h/mL
AUC at 24 h [5]: 7.4 µg·h/mL
AUC at 24 h [6]: 101 µg·h/mL

CC[C@@H]([C@H](C)O)n1ncn(-c2ccc(N3CCN(c4ccc(OC[C@@H]5CO[C@@](Cn6cncn6)(c6ccc(F)cc6F)C5)cc4)CC3)cc2)c1=O [POSACONAZOLE]
Cmax [7]: 2.08 µg/mL
Cmax [8]: 1.86 µg/mL
Cmax [9]: 87.7 µg/mL
Tmax [10]: 3.6 h
Tmax [11]: 5 h
Tmax [12]: 5 h
AUC at 12 h [13]: 21.9 µg·h/mL
AUC at 12 h [14]: 18.3 µg·h/mL
AUC at 12 h [15]: 715 µg·h/mL
Ratio [16]: 4.15
Ratio [17]: 3.72
Ratio [18]: 175
Ratio [19]: 87.6
Ratio [20]: 73.2
Ratio [21]: 2860
concentration at 3 h [22]: 1.93 µg/mL
concentration at 5 h [23]: 1.93 µg/mL
concentration at 8 h [24]: 1.73 µg/mL
concentration at 12 h [25]: 1.62 µg/mL
concentration at 24 h [26]: 1.28 µg/mL
concentration at 3 h [27]: 46.2 µg/mL
concentration at 5 h [28]: 87.7 µg/mL
concentration at 8 h [29]: 60.9 µg/mL
concentration at 12 h [30]: 49 µg/mL
concentration at 24 h [31]: 60.7 µg/mL
concentration at 3 h [32]: 1.66 µg/mL
concentration at 5 h [33]: 1.86 µg/mL
concentration at 8 h [34]: 1.69 µg/mL
concentration at 12 h [35]: 1.02 µg/mL
concentration at 24 h [36]: 1.8 µg/mL
Kp at 3 h [37]: 34.5
Kp at 5 h [38]: 44.3
Kp at 8 h [39]: 32.5
Kp at 12 h [40]: 27.3
Kp at 24 h [41]: 34.9
Kp at 3 h [42]: 1.08
Kp at 5 h [43]: 0.75
Kp at 8 h [44]: 0.95
Kp at 12 h [45]: 0.59
Kp at 24 h [46]: 0.92
T>MIC90 [47]: 24 h
T>MIC90 [48]: 24 h
T>MIC90 (Plasma): 22.3 h
Activity (Homo sapiens [49]): Non-toxic
Activity (Homo sapiens [50]): Non-toxic
Activity (Homo sapiens [51]): Non-toxic
Activity (Homo sapiens [52]): Non-toxic
half-life [53]: 35 h
fraction unbound [54]: < 0.02
Activity (Homo sapiens [55]): Non-toxic
